# Laboratory results as given in article PMC3319156 (Journal of Medicinal Chemistry, 2011).
# Columns and labels:
# [1] = tested on: Tyr861 of FAK; details: tumor cells; cited from earlier work
# [2] = molecular target: Tyr705 of Stat3 (Homo sapiens, UniProt P40763); experiment: Inhibition of constitutive Stat3 Tyr705 phosphorylation in MDA-MB-468 cells; type: cell-based; details: for concentration at which pStat3 was completely inhibited / concentration with noticeable inhibition of pStat3: MDA-MB-468, 2 h treatment, western blot; for time at which pStat3 formation was completely inhibited / time for which complete inhibition of pStat3 was sustained: MDA-MB-468, single dose of 5 µM; for effect on pStat3 band at 25 µM: MDA-MB-468, 25 µM
# Sequence of Tyr705 of Stat3 (P40763 whole entry): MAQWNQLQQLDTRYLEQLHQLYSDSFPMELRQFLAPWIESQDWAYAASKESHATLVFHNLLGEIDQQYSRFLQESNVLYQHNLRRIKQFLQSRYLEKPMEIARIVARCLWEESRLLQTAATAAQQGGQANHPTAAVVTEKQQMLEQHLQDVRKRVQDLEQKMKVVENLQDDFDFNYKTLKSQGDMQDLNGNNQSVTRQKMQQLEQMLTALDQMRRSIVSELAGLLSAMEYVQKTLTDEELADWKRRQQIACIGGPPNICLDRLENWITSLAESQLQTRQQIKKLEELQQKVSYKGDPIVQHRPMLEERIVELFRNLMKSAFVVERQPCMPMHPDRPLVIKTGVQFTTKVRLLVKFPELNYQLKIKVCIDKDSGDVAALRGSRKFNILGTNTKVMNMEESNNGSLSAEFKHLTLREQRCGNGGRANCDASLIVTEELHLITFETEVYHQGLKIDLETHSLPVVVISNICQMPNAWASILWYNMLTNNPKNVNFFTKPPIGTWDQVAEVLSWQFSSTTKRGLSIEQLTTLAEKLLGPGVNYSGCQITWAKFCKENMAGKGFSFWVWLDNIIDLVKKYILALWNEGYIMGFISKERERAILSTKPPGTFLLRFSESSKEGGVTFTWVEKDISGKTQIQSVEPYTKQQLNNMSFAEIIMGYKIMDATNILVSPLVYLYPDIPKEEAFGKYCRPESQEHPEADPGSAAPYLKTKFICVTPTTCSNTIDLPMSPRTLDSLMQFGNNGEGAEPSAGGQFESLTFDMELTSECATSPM
# Summary of the method: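 MDA-MB-468 cells (4 × 10^5/well) were grown overnight in DMEM with 10% FCS. Prodrug was given from a 10 mM DMSO stock prepared fresh, for 2 h, or over a time course. After ice-cold PBS washes, cells were lysed (Hepes pH 7.4, Triton X-100, NaF, vanadate, protease inhibitors). 12 µg protein went on 8% SDS-PAGE/PVDF with 5% BSA block. Blots were probed for pStat3 Y705 by ECL, stripped at 50°C, and reprobed for total Stat3.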
# [3] = tested on: cultured melanoma, breast, prostate, and pancreatic tumor cell lines; details: cited from earlier work
# [4] = molecular target: T1, Stat3 (Homo sapiens, UniProt P40763); experiment: Inhibition of constitutive Stat3 phosphorylation in BT20 breast tumor cells; type: cell-based; details: screen
# T1 sequence (P40763 whole entry): as above
# [5] = molecular target: T1, Stat3; experiment: EGF-stimulated Stat3 phosphorylation in MDA-MB-468 cells; type: cell-based; details: MDA-MB-468, 5 µM, 1.5 h then EGF 30 min
# [6] = tested on: Tyr694 of Stat5; experiment: Stat5 Tyr694 phosphorylation in MDA-MB-468 cells; type: cell-based; details: MDA-MB-468, 5 µM, 1.5 h then EGF 30 min
# [7] = tested on: Ser473 of Akt; experiment: Akt Ser473 phosphorylation in MDA-MB-468 cells; type: cell-based; details: MDA-MB-468, 5 µM, 1.5 h then EGF 30 min
# [8] = tested on: Tyr861 of the focal adhesion kinase (FAK); experiment: Constitutive FAK Tyr861 phosphorylation in MDA-MB-468 cells; type: cell-based; details: MDA-MB-468, 2 h treatment
# Summary of the method: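 Constitutive signal, no stimulus: MDA-MB-468 cells were plated overnight in DMEM/10% FCS and given test compound from a 10 mM DMSO stock for 2 h. Cells were lysed in Hepes pH 7.4 detergent buffer with phosphatase and protease inhibitors. Protein was separated by SDS-PAGE, blotted to PVDF, blocked with 5% BSA, and probed for pTyr861 FAK and total FAK.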
# [9] = molecular target: T2, Tyr701 of Stat1 (Homo sapiens, UniProt P42224); experiment: IFNγ-stimulated Stat1 Tyr701 phosphorylation in MDA-MB-468 cells; type: cell-based; details: MDA-MB-468, 1.5 h then 30 min IFNγ
# T2 sequence (P42224 1-750): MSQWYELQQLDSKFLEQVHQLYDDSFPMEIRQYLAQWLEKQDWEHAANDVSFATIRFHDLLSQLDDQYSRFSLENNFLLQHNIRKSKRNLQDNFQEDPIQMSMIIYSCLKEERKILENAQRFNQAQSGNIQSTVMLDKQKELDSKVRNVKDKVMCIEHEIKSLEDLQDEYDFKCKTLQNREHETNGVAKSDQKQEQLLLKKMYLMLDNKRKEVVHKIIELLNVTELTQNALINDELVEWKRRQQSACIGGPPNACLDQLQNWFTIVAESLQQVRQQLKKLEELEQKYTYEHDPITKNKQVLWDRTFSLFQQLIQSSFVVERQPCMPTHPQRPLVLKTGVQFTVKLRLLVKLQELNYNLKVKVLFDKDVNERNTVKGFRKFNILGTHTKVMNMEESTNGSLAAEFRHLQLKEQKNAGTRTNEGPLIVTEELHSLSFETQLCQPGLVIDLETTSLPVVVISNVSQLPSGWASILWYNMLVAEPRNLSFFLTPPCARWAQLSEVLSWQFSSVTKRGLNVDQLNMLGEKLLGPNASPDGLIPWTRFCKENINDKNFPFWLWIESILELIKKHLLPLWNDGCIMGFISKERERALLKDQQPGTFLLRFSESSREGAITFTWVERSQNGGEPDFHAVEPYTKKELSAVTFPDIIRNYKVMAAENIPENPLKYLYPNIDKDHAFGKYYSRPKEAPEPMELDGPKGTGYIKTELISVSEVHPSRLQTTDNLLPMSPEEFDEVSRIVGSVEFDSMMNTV
# Summary of the method: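 MDA-MB-468 cells were prepared as for the Stat3 assay (plated overnight in DMEM/10% FCS) and exposed to increasing test compound concentrations for 1.5 h. Interferon γ was then added at 25 ng/mL for 30 min. Lysates were run on PAGE, blotted to PVDF, and probed for pTyr701 Stat1 and total Stat1 with chemiluminescent detection.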
# [10] = tested on: MDA-MB-468 cells; experiment: Cytotoxicity to MDA-MB-468 cells, MTT assay; type: cell-based; details: MDA-MB-468, treated daily for three days
# Summary of the method: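 MDA-MB-468 cells in DMEM with 10% FBS were plated at 1500 cells/well in triplicate, and the medium was changed the next day. Prodrug was dissolved fresh in ethanol to a 10 mM stock, diluted, and added. Further doses went into the same medium at 24 and 48 h, with final ethanol below 1%. Viability was read by MTT.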
# [11] = tested on: H528; experiment: Growth inhibition of H528 NSCLC cells; type: cell-based; details: H528, 5–10 µM, data not shown
smiles,measurement,setting,value
Cc1nc(Nc2ncc(C(=O)Nc3c(C)cccc3Cl)s2)cc(N2CCN(CCO)CC2)n1 [dasatinib],levels of Tyr861 phosphorylation on treatment,[1],decrease
C/C(=C\C(=O)N[C@H]1CCc2cccc3c2N(C1=O)[C@H](C(=O)N[C@@H](CCC(N)=O)C(=O)NCc1ccccc1)C3)c1ccc(C(F)(F)P(=O)(OCOC(=O)C(C)(C)C)OCOC(=O)C(C)(C)C)cc1 [compound 32],effect on level of pStat3,"[2]; MDA-MB-468, 2 h, increasing concentrations",reduced the level of pStat3 in a dose-dependent manner
Cc1cc(Nc2nc(N[C@@H](C)c3ncc(F)cn3)ncc2Cl)n[nH]1 [AZD1480],cytotoxicity at concentrations that completely eliminated Tyr705 phosphorylation,[3],not cytotoxic
CCCC[C@H](NC(=O)/C=C(\C)c1ccc(C(F)(F)P(=O)(OCOC(=O)C(C)(C)C)OCOC(=O)C(C)(C)C)cc1)C(=O)N1CC2CC2C1C(=O)NCCNC(N)=O (stereo partly drawn) [compound 39],concentration at which pStat3 was completely inhibited,[2],5 µM
same,inhibition of the phosphorylation of Stat3 up to 1 µM,"[2]; MDA-MB-468, up to 1 µM, 2 h",little inhibition
C[C@H](CCC(N)=O)NC(=O)[C@@H]1Cc2cccc3c2N1C(=O)[C@@H](NC(=O)/C=C/c1ccc(C(F)(F)P(=O)(OCOC(=O)C(C)(C)C)OCOC(=O)C(C)(C)C)cc1)CC3 [compound 33],concentration at which pStat3 was completely inhibited,[2],0.5 µM
same,concentration with noticeable inhibition of pStat3,[2],0.1 µM
CCCC[C@H](NC(=O)/C=C(\C)c1ccc(C(F)(F)P(=O)(OCOC(=O)C(C)(C)C)OCOC(=O)C(C)(C)C)cc1)C(=O)N1C[C@H]2C[C@H]2[C@H]1C(=O)N[C@H](C)CCC(N)=O [compound 37],concentration at which pStat3 was completely inhibited,[2],0.5 µM
same,time at which pStat3 formation was completely inhibited,[2],30 min
same,time for which complete inhibition of pStat3 was sustained,[2],4 h
same,ability to inhibit constitutive phosphorylation of Stat3,[4],considerable potency
same,increase in Stat3 phosphorylation induced by EGF,[5],completely inhibited
same,Stat5 phosphorylation,[6],not inhibited
same,Akt Ser473 phosphorylation,[7],do not inhibit Akt phosphorylation
same,FAK Tyr861 phosphorylation,[8],no reduction of Tyr861 phosphorylation
same,concentration of complete inhibition of Stat1 phosphorylation,[9],5 µM
CCOP(=O)(OCC)C(F)(F)c1ccc(/C(C)=C/C(=O)N[C@H]2CCc3cccc4c3N(C2=O)[C@H](C(=O)N[C@H](C)CCC(N)=O)C4)cc1 [compound 40],effect on pStat3 band at 25 µM,[2],no effect on Stat3 phosphorylation
CCCC[C@H](NC(=O)/C=C(\C)c1ccc(C(F)(F)P(=O)(OCOC(=O)C(C)(C)C)OCOC(=O)C(C)(C)C)cc1)C(=O)N1C[C@@H]2C[C@@H]2[C@@H]1C(=O)N[C@H](C)CCC(N)=O [compound 38],effect on pStat3 band at 25 µM,[2],only partially reduced
CCCC[C@H](NC(=O)/C=C(\C)c1ccc(C(F)(F)P(=O)(OCOC(=O)C(C)(C)C)OCOC(=O)C(C)(C)C)cc1)C(=O)N1C[C@@H]2C[C@@H]2[C@@H]1C(=O)N[C@@H](CCC(N)=O)C(C)OCc1ccccc1 (stereo partly drawn) [compound 36],effect on pStat3 band at 25 µM,[2],only partially reduced
same,concentration with noticeable inhibition of pStat3,[2],≥ 25 µM
same,fold less potent at inhibiting Stat3 phosphorylation,[2]; relative to 35,20–25 fold
CC(C)(C)c1nc2c3cc[nH]c(=O)c3c3cc(F)ccc3c2[nH]1 [P6],cytotoxicity at concentrations that completely eliminated Tyr705 phosphorylation,[3],not cytotoxic
CCCC[C@H](NC(=O)/C=C(\C)c1ccc(C(F)(F)P(=O)(OCOC(=O)C(C)(C)C)OCOC(=O)C(C)(C)C)cc1)C(=O)N1C[C@H]2C[C@H]2[C@H]1C(=O)N[C@@H](CCC(N)=O)C(C)OCc1ccccc1 (stereo partly drawn) [compound 35],concentration at which pStat3 was completely inhibited,[2],0.5 µM
same,time at which pStat3 formation was completely inhibited,[2],30 min
same,time for which complete inhibition of pStat3 was sustained,[2],4 h
same,ability to inhibit constitutive phosphorylation of Stat3,[4],considerable potency
same,increase in Stat3 phosphorylation induced by EGF,[5],completely inhibited
same,Stat5 phosphorylation,[6],not inhibited
same,Akt Ser473 phosphorylation,[7],do not inhibit Akt phosphorylation
same,FAK Tyr861 phosphorylation,[8],no reduction of Tyr861 phosphorylation
same,concentration of complete inhibition of Stat1 phosphorylation,[9],5 µM
same,survival curves with daily dosing compared with single dose,[10],little change in the survival curves
same,inhibition,[11],< 20%
